Tests used:
[1] = Growth inhibition of human HCT116 cells measured after 48 hrs by MTS assay; type: functional, cell-based; conditions: HCT-116, 48 h
In short: (§1)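 Cancer lines grown in their own media with 10% FBS at 37 °C, 5% CO2; 1 × 10^4 cells/well treated 48 h at 0.01−100 μM (DMSO stocks, 0.1% DMSO control), quadruplicate wells. MTS reagent 1−4 h, absorbance 490 nm. IC50 by sigmoidal fitting; mean ± SD of three independent experiments.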

Paracentrotus lividus [2] = experiment: Antimitotic activity in sea urchin Paracentrotus lividus L embryo assessed as induction of cleavage alteration; type: functional
In short: (§2)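 Gametes collected by intracoelomic 0.5 M KCl injection; fertilized eggs (8−15 min postfertilization) exposed in seawater to 2-fold decreasing concentrations, up to 2000 embryos/mL, room temperature. Stocks 10 mM in DMSO diluted 10-fold in 96% EtOH. Cleavage alteration/arrest scored at 2.5−5.5 h; effective threshold concentration reported, duplicate measurements.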

Paracentrotus lividus [3] = experiment: Antimitotic activity against sea urchin Paracentrotus lividus L embryo assessed as induction of cleavage arrest; type: functional; in short: as §2
Paracentrotus lividus [4] = experiment: Antimitotic activity against sea urchin Paracentrotus lividus L embryo assessed as induction of embryo spinning; type: functional
In short: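 Hatched free-swimming blastulae (8−9 h postfertilization) exposed to 2-fold decreasing concentrations in seawater, room temperature; DMSO stock diluted 10-fold in 96% EtOH. Observed to four-arm pluteus (34−36 h); spinning on well bottom without forward movement scored as microtubule destabilization; effective threshold concentration, duplicate measurements.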

[5] = Growth inhibition of human A549 cells by MTS assay; type: functional, cell-based; in short: as §1
[6] = Growth inhibition of human A375 cells measured after 48 hrs by MTS assay; type: functional, cell-based; conditions: A-375, 48 h; in short: as §1
[7] = Growth inhibition of human DU145 cells measured after 48 hrs by MTS assay; type: functional, cell-based; conditions: DU-145, 48 h; in short: as §1
[8] = Growth inhibition of human PC3 cells measured after 48 hrs by MTS assay; type: functional, cell-based; conditions: PC-3, 48 h; in short: as §1
[9] = Growth inhibition of human MDA-MB-231 cells measured after 48 hrs by MTS assay; type: functional, cell-based; conditions: MDA-MB-231, 48 h; in short: as §1
[10] = Growth inhibition of human SKOV3 cells measured after 48 hrs by MTS assay; type: functional, cell-based; conditions: SK-OV-3, 48 h; in short: as §1
[11] = Growth inhibition of human PBMC cells measured after 48 hrs by MTS assay; type: cell-based
In short: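 PBMCs from healthy volunteers by Ficoll-Paque density separation, washed in RPMI 1640, cultured in RPMI 1640 with 10% heat-inactivated FBS at 37 °C, 5% CO2. Seeded 1 × 10^4 cells/well, treated 48 h at 0.01−100 μM, 0.1% DMSO control, quadruplicate wells; MTS read at 490 nm; IC50 by sigmoidal fitting, three experiments.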

Paracentrotus lividus [12] = experiment: Antimitotic activity against sea urchin Paracentrotus lividus L embryo assessed as induction of tuberculate egg formation; type: functional
In short: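 Fertilized eggs were exposed 8−15 min post-fertilization to 2-fold decreasing concentrations, as a monolayer of up to 2000 embryos/mL in filtered seawater at room temperature. The 10 mM DMSO stock was diluted 10-fold in 96% EtOH. Cleavage alteration or arrest was scored by light microscopy at 2.5−5.5 h post-fertilization, and the effective threshold concentration was recorded from duplicate measurements.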

SMILES	IC50 [1] [µM]	EC (Paracentrotus lividus [2]) [µM]	EC (Paracentrotus lividus [3]) [µM]	EC (Paracentrotus lividus [4]) [µM]	IC50 [5] [µM]	IC50 [6] [µM]	IC50 [7] [µM]	IC50 [8] [µM]	IC50 [9] [µM]	IC50 [10] [µM]	IC50 [11] [µM]	EC (Paracentrotus lividus [12]) [µM]
COc1cc2occ(-c3cc(OC)c(OC)c(OC)c3OC)c(=O)c2cc1OC	> 10	>4	>4	>4	> 10	> 10	> 10	> 10	> 10	> 10	> 10	–
COc1ccc(-c2coc3cc(OC)c(OC)cc3c2=O)cc1	> 10	0.2	–	>5	> 10	> 10	> 10	> 10	> 10	> 10	> 10	1
COc1ccc(-c2coc3cc(OC)c(OC)cc3c2=O)cc1OC	> 10	4	>4	>4	> 10	> 10	> 10	> 10	> 10	> 10	> 10	–
COc1ccc(-c2coc3c(OC)c(OC)c(OC)cc3c2=O)cc1OC	–	4	>4	>4	–	–	–	–	–	–	–	–
COc1cc2occ(-c3cc(OC)c4c(c3)OCO4)c(=O)c2cc1OC	> 10	0.1	–	>5	> 10	6.1	> 10	> 10	> 10	> 10	> 10	1
COc1ccc(-c2coc3c(OC)c4c(c(OC)c3c2=O)OCO4)cc1OC	> 10	>4	>4	>4	> 10	> 10	> 10	> 10	> 10	> 10	> 10	–
COc1cc2occ(-c3cc(OC)c(OC)c(OC)c3)c(=O)c2cc1OC	2.8	0.2	–	>5	> 10	3.2	4.9	5.1	> 10	4.3	> 10	1
COc1cc2occ(-c3cc4c(c(OC)c3OC)OCO4)c(=O)c2cc1OC	3.4	0.5	–	>5	> 10	1.7	6.4	7.3	7.1	> 10	> 10	5
COc1cccc(-c2coc3cc(OC)c(OC)cc3c2=O)c1	> 10	2	>4	>5	> 10	> 10	> 10	> 10	> 10	> 10	> 10	–
COc1ccc(-c2coc3cc(OC)c(O)cc3c2=O)cc1	–	1	–	>5	–	–	–	–	–	–	–	4
COc1ccc(-c2coc3cc(OC)c(OC)c(OC)c3c2=O)cc1	–	>4	>4	>4	–	–	–	–	–	–	–	–
COc1ccc(/C=C\c2cc(OC)c(OC)c(OC)c2)cc1OP(=O)([O-])[O-].[Na+].[Na+] [FOSBRETABULIN DISODIUM]	0.0016	0.005	0.01	0.05	0.0234	0.0016	0.0014	0.0062	0.0028	0.0077	0.17	–
COc1cc2occ(-c3cc(OC)c4c(c3OC)OCO4)c(=O)c2cc1OC [GLAZIOVIANIN A]	0.69	0.05	0.5	4	1.1	0.27	0.87	0.83	2.2	0.43	> 10	–
